Experimental data: ChEMBL document CHEMBL5107962, “Covalent sortase A inhibitor ML346 prevents Staphylococcus aureus infection of Galleria mellonella” (RSC Med Chem, 2022)
Calls of active or inactive are those of the source. The rule behind the calls is not given here.

What was measured:
[1] = Irreversible inhibition of recombinant Streptococcus pyogenes sortase A deltaN81 expressed in Escherichia coli BL21(DE3) cells using Abz-LPATG-Dnp as substrate preincubated for 60 mins followed by substrate addition and measured every 1 min for 15 mins by FRET-based assay
[2] = test system: Sortase A (Staphylococcus aureus), Q9S446 [UNDEFINED MUTATION]; assay: (§1) Irreversible inhibition of recombinant Staphylococcus aureus sortase A deltaN24 expressed in Escherichia coli BL21(DE3) cells using Abz-LPATG-Dnp as substrate assessed as maximum inactivation rate constant preincubated for 60 mins followed by substrate addition and measured every 1 min for 15 mins by fluorescence intensity based assay; conditions: time 75.0 min
How it was run: (§2)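 Variable inhibitor concentrations incubated with SaSrtAΔN24 or SpSrtAΔN81 for different times, followed by FRET enzyme kinetics with Abz-LPATG-Dnp. kobs fitted as kinact × [I]/(KI + [I]) to give kinact and KI.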

[3] = target: Cathepsin B (Homo sapiens, UniProt P07858); assay: Inhibition of cathepsin B (unknown origin) using Cbz-Phe-Arg-AMC as substrate at 20 uM preincubated for 5 mins followed by substrate addition and measured after 10 mins by fluorometric assay; conditions: time 15.0 min
How it was run: (§3)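 Cbz-Phe-Arg-AMC added (40 µM for B, 80 µM for L) and fluorescence read at ex 380/em 460 nm over 10 min. E64 at 6.25 nM as control. Triplicates, two experiments.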

[4] = test system: Staphylococcus aureus; assay: Anti-virulence activity against Staphylococcus aureus USA300 assessed as decrease in cell-wall anchored SpA level at 25 to 200 uM by FITC-labelled human IgG based […]; format: functional, organism-based; conditions: dose 25-200 µM
How it was run: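 S. aureus grown in TSB (1:1000 dilution) with inhibitor until A600 1.0. Washed cells incubated with FITC-labelled human IgG in PBS for 30 min at room temperature in the dark, rinsed, and read by fluorescence. Three technical replicates, three independent experiments. Mean ± SEM, unpaired two-tailed Student's t test (n = 3).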

[5] = Irreversible inhibition of recombinant Streptococcus pyogenes sortase A deltaN81 expressed in Escherichia coli BL21(DE3) cells using Abz-LPATG-Dnp as substrate preincubated for 20 mins followed by substrate addition and measured every 1 min for 15 mins by FRET-based assay
[6] = test system: Sortase A (Staphylococcus aureus), Q9S446 [UNDEFINED MUTATION]; assay: Irreversible inhibition of recombinant Staphylococcus aureus sortase A deltaN24 expressed in Escherichia coli BL21(DE3) cells using Abz-LPATG-Dnp as substrate assessed as increase in Km preincubated for 60 mins followed by substrate addition and measured every 1 min for 15 mins by FRET-based assay; conditions: time 75.0 min
How it was run: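 SrtA (5 µM) incubated 1 h at room temperature with compound or DMSO, then inhibitor removed by centrifugal filtration. Aliquots taken before and after filtration were assayed with Abz-LPATG-Dnp (0.78–200 µM for Sa enzyme, 0.2–50 µM for Sp enzyme) at ex 309/em 420 nm for 15 min. Km fitted; MTSET as control; triplicates, run in duplicate.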

[7] = test system: Streptococcus pyogenes; assay: as §1, with “Streptococcus pyogenes” for “Staphylococcus aureus”, “deltaN81” for “deltaN24”; conditions: time 75.0 min; how it was run: as §2
[8] = Irreversible inhibition of recombinant Streptococcus pyogenes sortase A deltaN81 expressed in Escherichia coli BL21(DE3) cells using Abz-LPATG-Dnp as substrate assessed as inactivation constant preincubated for 60 mins followed by substrate addition and measured every 1 min for 15 mins by fluorescence intensity based assay; how it was run: as §2
[9] = target: T1, Sortase A (Staphylococcus aureus, UniProt Q9S446); assay: Irreversible inhibition of recombinant Staphylococcus aureus sortase A deltaN24 expressed in Escherichia coli BL21(DE3) cells using Abz-LPATG-Dnp as substrate preincubated for 40 mins followed by substrate addition and measured every 1 min for 15 mins by FRET-based assay
How it was run: (§4)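 SaSrtAΔN24 preincubated with compound for 10, 20, 40 or 60 min before FRET IC50 determination with Abz-LPATG-Dnp in Tris pH 7.5, NaCl, CaCl2 buffer.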

[10] = test system: Staphylococcus aureus; assay: […] activity against compound pretreated wild type Staphylococcus aureus Newman infected in Galleria mellonella larvae assessed as pathogenicity by measuring melanization after 24 hrs of bacterial injection; format: functional, organism-based
How it was run: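 S. aureus diluted 1:1000 with or without compound and grown to A600 1.0. 10 µL of a 1 × 10^7 CFU mL-1 PBS suspension injected into the last proleg of starved larvae, held at 37 °C. Larvae chilled on ice and photographed at 24 h to score melanization. ΔsrtA strain used as control.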

[11] = target: Procathepsin L (Homo sapiens, UniProt P07711); assay: Inhibition of cathepsin L (unknown origin) using Cbz-Phe-Arg-AMC as substrate at 20 uM preincubated for 5 mins followed by substrate addition and measured after 10 mins by fluorometric assay; conditions: time 15.0 min; how it was run: as §3
Procathepsin L, sequence (P07711 114-333 limits assumed): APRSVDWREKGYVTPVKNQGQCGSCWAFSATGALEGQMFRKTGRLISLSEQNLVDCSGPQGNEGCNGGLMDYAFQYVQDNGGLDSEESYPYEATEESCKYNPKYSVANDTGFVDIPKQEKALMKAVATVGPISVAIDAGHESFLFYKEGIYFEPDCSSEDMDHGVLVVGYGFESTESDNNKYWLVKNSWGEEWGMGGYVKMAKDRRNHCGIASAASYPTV

[12] = test system: Staphylococcus aureus; assay: Irreversible inhibition of recombinant Staphylococcus aureus sortase A deltaN24 C184A mutant expressed in Escherichia coli BL21(DE3) cells assessed as thermal stabilization by measuring change in melting temperature incubated for 15 mins by Nano DSF assay
How it was run: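 40 µg SaSrtAΔN24 (wild type or C184A) in 100 µL 50 mM Tris-HCl pH 9.0, 150 mM NaCl, 5 mM CaCl2 incubated with compound for 15 min at room temperature, then centrifuged. Label-free nanoDSF read at 330/350 nm while ramping 30–90 °C at 2 °C per min. Tm taken from the first derivative of the ratio.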

[13] = test system: Staphylococcus aureus; assay: Anti-virulence activity against Staphylococcus aureus Newman assessed as decrease in SpA display on cell envelope at 25 to 200 uM by Western blot analysis; format: functional, organism-based; conditions: dose 25-200 µM
How it was run: (§5)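 S. aureus overnight culture diluted 1:1000 in TSB and grown with inhibitor until A600 3.0. Washed cells treated with 10 µg mL-1 lysostaphin in PBS for 15 min at 37 °C. Supernatant (cell-wall anchored proteins) run on SDS-PAGE and immunoblotted for SpA, with ClpP as loading control. Three independent experiments.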

[14] = test system: Staphylococcus aureus; assay: Antibacterial activity against Staphylococcus aureus Newman assessed as inhibition of bacterial growth incubated for 16 to 18 hrs; format: functional; conditions: time 16-18 hrs
How it was run: (§6)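 Broth microdilution: S. aureus in TSB, E. coli in LB. Overnight cultures diluted 1:1000, grown at 37 °C to A600 0.6, then diluted 1:400 into two-fold compound dilutions. Incubated 16–18 h at 37 °C without shaking. MIC taken as the lowest concentration with no visible growth. Two independent experiments.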

[15] = Toxicity in Galleria mellonella larvae assessed as creamy colour appearance measured after 120 hrs
How it was run: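 G. mellonella larvae (2-2.5 cm, creamy), starved 24 h, injected with 10 µL compound in vehicle (5% DMSO, 20% PEG300, 75% PBS with 6.6% solutol HS-15). Kept at 37 °C; survival and appearance recorded over 120 h with photography. Three independent experiments.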

[16] = test system: Staphylococcus aureus; assay: Anti-virulence activity against Staphylococcus aureus USA300 assessed as decrease in SpA display on cell envelope by Western blot analysis; format: functional, organism-based; conditions: dose 25-200 µM, DDE = dose-dependent effect; how it was run: as §5
[17] = test system: Escherichia coli; assay: Antibacterial activity against Escherichia coli AB1157 assessed as inhibition of bacterial growth incubated for 16 to 18 hrs; format: functional; conditions: time 16-18 hrs; how it was run: as §6
[18] = target: T1, Sortase A; assay: Irreversible inhibition of recombinant Staphylococcus aureus sortase A deltaN24 expressed in Escherichia coli BL21(DE3) cells using Abz-LPATG-Dnp as substrate preincubated for 60 mins followed by substrate addition and measured every 1 min for 15 mins by FRET-based assay; how it was run: as §4

For `COc1ccc(/C=C/C=C2C(=O)NC(=O)NC2=O)cc1`, the IC50 [1] was 700 nM, the Kinact [2] was 0.185 min⁻¹ and the inhibition [3] was “Active”. The Activity [4] was “Active”, the IC50 [5] was 2300 nM and the inhibition [6] was “Active”. It also gave a Kinact [7] of 0.044 min⁻¹, a Ki [8] of 686 nM and an IC50 [9] of 400 nM. For the same compound, the Activity [10] was “Active”, the inhibition [11] was “Active” and the ΔTm [12] was -0.1 °C. For the same compound, the Activity [13] was “Active”, the MIC [14] was > 512 µg/mL and the Activity [15] was “Non-Toxic”. The Activity [16] was “Dde”, the MIC [17] was > 512 µg/mL and the IC50 [18] was 300 nM.
